Tests used:
Onchocerca volvulus [1] = experiment: Mean motility score for treated Onchocerca volvulus excluding LLCMK2 feeder cells at a concentration of 3.1*10e-6 M at 1 h
Onchocerca gutturosa [2] = experiment: Mean motility score for treated Onchocerca gutturosa involving LLCMK2 feeder cells at a concentration of 5*10e-5 M at 2 h; format: functional
Outline: (§1)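 Single male O. gutturosa worms (obtained following abattoir slaughter) per well in Eagle's MEM with 10% heat-inactivated fetal calf serum, penicillin, streptomycin, amphotericin B and bicarbonate, over LLCMK2 feeder cells, 5% CO2 in air. Drug dissolved in DMSO; controls received matched DMSO ≤0.016%. Motility scored 0 (immotile) to 10 (maximum control activity) every 30 min to 4.5 h, then days 1, 2, 3, 4, 7.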

Acanthocheilonema viteae [3] = experiment: anti-filarial Activity was measured against Acanthocheilonema viteae in jirds at 12.5 mg/kg/day(5 days) dose; format: functional
Outline: (§2)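 Jirds with established B. pahangi or A. viteae infections were given drug once daily for 5 days by subcutaneous injection, at the maximum tolerated dose and, where supply allowed, graded lower doses. Tolerance was first checked in noninfected jirds with a single 200 mg/kg oral or subcutaneous dose, watching 72 h for excessive weight loss or death. Macrofilarial suppression was the read-out.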

Onchocerca gutturosa [4] = experiment: Mean motility score for treated Onchocerca gutturosa involving LLCMK2 feeder cells at a concentration of 5*10e-5 M at 24 h; format: functional
Outline: as §1

Onchocerca gutturosa [5] = experiment: Mean motility score for treated Onchocerca gutturosa involving LLCMK2 feeder cells at a concentration of 5*10e-5 M at 48 h; format: functional
Outline: (§3)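 Single male O. gutturosa worms per well in Eagle's MEM with 10% heat-inactivated fetal calf serum, antibiotics and bicarbonate, over LLCMK2 feeder cells, 5% CO2 in air. Test chemical dissolved in DMSO and diluted into medium; control wells got matched DMSO not exceeding 0.016%. Motility scored 0 (immotile) to 10 (maximum control motility) every 30 min for 4.5 h, then at 1, 2, 3, 4 and 7 days.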

Onchocerca gutturosa [6] = experiment: Mean motility score for treated Onchocerca gutturosa involving LLCMK2 feeder cells at a concentration of 3.05*10e-9 M at 96 h; format: functional
Outline: as §1

Onchocerca volvulus [7] = experiment: Mean motility score for treated Onchocerca volvulus excluding LLCMK2 feeder cells at a concentration of 3.1*10e-6 M at 0.5 h
Acanthocheilonema viteae [8] = experiment: anti-filarial Activity was measured against Acanthocheilonema viteae in jirds at 25 mg/kg/day(5 days) dose; format: functional
Outline: as §2

Onchocerca volvulus [9] = experiment: Mean motility score for treated Onchocerca volvulus excluding LLCMK2 feeder cells at a concentration of 5*10e-5 M at 1 h
Brugia pahangi [10] = experiment: anti-filarial Activity was measured against Brugia pahangi in jirds at 12.5 mg/kg/day(5 days) dose; format: functional
Outline: as §2

Onchocerca gutturosa [11] = experiment: Mean motility score for treated Onchocerca gutturosa involving LLCMK2 feeder cells at a concentration of 3.05*10e-9 M at 4 h; format: functional
Outline: as §1

Onchocerca volvulus [12] = experiment: Mean motility score for treated Onchocerca volvulus excluding LLCMK2 feeder cells at a concentration of 3.1*10e-6 M at 24 h
Onchocerca gutturosa [13] = experiment: Mean motility score for treated Onchocerca gutturosa involving LLCMK2 feeder cells at a concentration of 5*10e-5 M at 2.5 h; format: functional
Outline: as §1

Onchocerca gutturosa [14] = experiment: Mean motility score for treated Onchocerca gutturosa involving LLCMK2 feeder cells at a concentration of 5*10e-5 M at 4 h; format: functional
Outline: as §1

Onchocerca gutturosa [15] = experiment: Mean motility score for treated Onchocerca gutturosa involving LLCMK2 feeder cells at a concentration of 3.05*10e-9 M at 3.5 h; format: functional
Outline: as §1

Onchocerca gutturosa [16] = experiment: Mean motility score for treated Onchocerca gutturosa involving LLCMK2 feeder cells at a concentration of 5*10e-5 M at 96 h; format: functional
Outline: as §3

Onchocerca gutturosa [17] = experiment: Mean motility score for treated Onchocerca gutturosa involving LLCMK2 feeder cells at a concentration of 5*10e-5 M at 3 h; format: functional
Outline: as §1

Onchocerca gutturosa [18] = experiment: Mean motility score for treated Onchocerca gutturosa involving LLCMK2 feeder cells at a concentration of 3.05*10e-9 M at 72 h; format: functional
Outline: as §1

Onchocerca gutturosa [19] = experiment: Mean motility score for treated Onchocerca gutturosa involving LLCMK2 feeder cells at a concentration of 5*10e-5 M at 1 h; format: functional
Outline: as §1

Onchocerca gutturosa [20] = experiment: Mean motility score for treated Onchocerca gutturosa involving LLCMK2 feeder cells at a concentration of 3.05*10e-9 M at 24 h; format: functional
Outline: as §1

Onchocerca volvulus [21] = experiment: Mean motility score for treated Onchocerca volvulus excluding LLCMK2 feeder cells at a concentration of 5*10e-5 M at 72 h
Brugia pahangi [22] = experiment: anti-filarial Activity was measured against Brugia pahangi in jirds at 25 mg/kg/day(5 days) dose; format: functional
Outline: as §2

Onchocerca gutturosa [23] = experiment: Mean motility score for treated Onchocerca gutturosa involving LLCMK2 feeder cells at a concentration of 3.05*10e-9 M at 168 h; format: functional
Outline: as §1

Onchocerca gutturosa [24] = experiment: Mean motility score for treated Onchocerca gutturosa involving LLCMK2 feeder cells at a concentration of 5*10e-5 M at 3.5 h; format: functional
Outline: as §1

Onchocerca gutturosa [25] = experiment: Mean motility score for treated Onchocerca gutturosa involving LLCMK2 feeder cells at a concentration of 3.05*10e-9 M at 3 h; format: functional
Outline: as §1

Onchocerca volvulus [26] = experiment: Mean motility score for treated Onchocerca volvulus excluding LLCMK2 feeder cells at a concentration of 3.1*10e-6 M at 2 h
Onchocerca gutturosa [27] = experiment: Mean motility score for treated Onchocerca gutturosa involving LLCMK2 feeder cells at a concentration of 5*10e-5 M at 72 h; format: functional
Outline: as §3

Onchocerca volvulus [28] = experiment: Mean motility score for treated Onchocerca volvulus excluding LLCMK2 feeder cells at a concentration of 5*10e-5 M at 0.5 h
Onchocerca gutturosa [29] = experiment: Mean motility score for treated Onchocerca gutturosa involving LLCMK2 feeder cells at a concentration of 5*10e-5 M at 1.5 h; format: functional
Outline: as §1

Onchocerca volvulus [30] = experiment: Mean motility score for treated Onchocerca volvulus excluding LLCMK2 feeder cells at a concentration of 3.1*10e-6 M at 96 h
Onchocerca gutturosa [31] = experiment: Mean motility score for treated Onchocerca gutturosa involving LLCMK2 feeder cells at a concentration of 3.05*10e-9 M at 48 h; format: functional
Outline: as §1

Onchocerca volvulus [32] = experiment: Mean motility score for treated Onchocerca volvulus excluding LLCMK2 feeder cells at a concentration of 5*10e-5 M at 96 h
Onchocerca volvulus [33] = experiment: Mean motility score for treated Onchocerca volvulus excluding LLCMK2 feeder cells at a concentration of 5*10e-5 M at 48 h
Onchocerca volvulus [34] = experiment: Mean motility score for treated Onchocerca volvulus excluding LLCMK2 feeder cells at a concentration of 3.1*10e-6 M at 48 h
Onchocerca volvulus [35] = experiment: Mean motility score for treated Onchocerca volvulus excluding LLCMK2 feeder cells at a concentration of 5*10e-5 M at 2 h

Compound | Motility (Onchocerca volvulus [1]) | Motility (Onchocerca gutturosa [2]) | Suppression (Acanthocheilonema viteae [3]) | Motility (Onchocerca gutturosa [4]) | Motility (Onchocerca gutturosa [5]) | Motility (Onchocerca gutturosa [6]) | Motility (Onchocerca volvulus [7]) | Suppression (Acanthocheilonema viteae [8]) | Motility (Onchocerca volvulus [9]) | Suppression (Brugia pahangi [10]) | Motility (Onchocerca gutturosa [11]) | Motility (Onchocerca volvulus [12]) | Motility (Onchocerca gutturosa [13]) | Motility (Onchocerca gutturosa [14]) | Motility (Onchocerca gutturosa [15]) | Motility (Onchocerca gutturosa [16]) | Motility (Onchocerca gutturosa [17]) | Motility (Onchocerca gutturosa [18]) | Motility (Onchocerca gutturosa [19]) | Motility (Onchocerca gutturosa [20]) | further results
C/C(=N\NC(=S)N1CCCCCC1)c1ccccn1 | 6.6 | 4.8 | -16% | 0 | 0 | 5.5 | 6.6 | 100% | 8.4 | 100% | 7.8 | 3.4 | 3.8 | 1.5 | 8.3 | 0 | 2.2 | 6 | 4.8 | 9.3 | Motility (Onchocerca volvulus [21]): 1; Suppression (Brugia pahangi [22]): 84%; Motility (Onchocerca gutturosa [23]): 3.5; Motility (Onchocerca gutturosa [24]): 2.3; Motility (Onchocerca gutturosa [25]): 8.8; Motility (Onchocerca volvulus [26]): 6.6; Motility (Onchocerca gutturosa [27]): 0; Motility (Onchocerca volvulus [28]): 8; Motility (Onchocerca gutturosa [29]): 4.8; Motility (Onchocerca volvulus [30]): 0; Motility (Onchocerca gutturosa [31]): 6.8; Motility (Onchocerca volvulus [32]): 0.3; Motility (Onchocerca volvulus [33]): 1; Motility (Onchocerca volvulus [34]): 0.6; Motility (Onchocerca volvulus [35]): 8
C/C(=N\NC(S)=Nc1ccccc1N)c1ccccn1 | 5 | 8.5 | 28% | 9.5 | 8.3 | 6.8 | 8 | 94% | 5 | 16% | 5.8 | 1.6 | 9.5 | 9.5 | 7.3 | 1.5 | 9.3 | 7.5 | 10 | 7.3 | Motility (Onchocerca volvulus [21]): 2.4; Suppression (Brugia pahangi [22]): 100%; Motility (Onchocerca gutturosa [23]): 4.5; Motility (Onchocerca gutturosa [24]): 9.5; Motility (Onchocerca gutturosa [25]): 7.5; Motility (Onchocerca volvulus [26]): 6; Motility (Onchocerca gutturosa [27]): 1.6; Motility (Onchocerca volvulus [28]): 5; Motility (Onchocerca gutturosa [29]): 9.5; Motility (Onchocerca volvulus [30]): 0.4; Motility (Onchocerca gutturosa [31]): 6.3; Motility (Onchocerca volvulus [32]): 0.6; Motility (Onchocerca volvulus [33]): 3.6; Motility (Onchocerca volvulus [34]): 2; Motility (Onchocerca volvulus [35]): 6

Reference: ChEMBL document CHEMBL1125672, “2-acetylpyridine thiosemicarbazones. 13. Derivatives with antifilarial activity” (1991)
